Assay results: ChEMBL document CHEMBL2073766, “Effects of grapefruit juice and orange juice components on P-glycoprotein- and MRP2-mediated drug efflux” (Br J Pharmacol, 2004)

What was measured:
Format in all cases: functional, cell-based
[1] = target: T1, ATP-dependent translocase ABCB1 (Homo sapiens, UniProt P08183); test: TP_TRANSPORTER: increase in saquinavir intracellular accumulation in the presence of Sulfinpyrazone at 5mM in LLC-GA5-COL150 cells; details: pig, llc-ga5-col150, 5000 µM
Method in brief: (§1)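 LLC-GA5-COL150 (human MDR1-transfected LLC-PK1; colchicine withdrawn 6 h before assay) and LLC-PK1 control cells were grown 3 days in four-well dishes. Uptake of 5 µM [¹⁴C]saquinavir ± inhibitor ran 90 min in pH 7.4 HEPES buffer at 37°C and was stopped with ice-cold washes. Cell/medium ratio was normalised to Lowry protein. Potentiation ratio = % of control (MDR1 cells) / % of control (LLC-PK1) × 100; mean ± s.e.m. of three experiments.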

[2] = target: T1, ATP-dependent translocase ABCB1; test: TP_TRANSPORTER: increase in Vinblastine intracellular accumulation in the presence of Sulfinpyrazone at 5mM in LLC-GA5-COL150 cells; details: pig, llc-ga5-col150, 5000 µM
Method in brief: (§2)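 LLC-GA5-COL150 (LLC-PK1 transfected with human MDR1; grown with 150 ng ml⁻¹ colchicine, withdrawn 6 h before assay) and parental LLC-PK1 seeded in four-well dishes and grown 3 days. Cells were incubated 90 min with 20 nM [³H]vinblastine ± inhibitor in HEPES buffer, pH 7.4, 37°C, then washed in ice-cold buffer. Read-out was cell/medium ratio per mg protein (Lowry) by scintillation. Uptake potentiation ratio = % of control in transfectant / % of control in LLC-PK1 × 100; mean ± s.e.m., n=3.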

[3] = target: T1, ATP-dependent translocase ABCB1; test: TP_TRANSPORTER: increase in Vinblastine intracellular accumulation in the presence of Bergamottin at 20uM in LLC-GA5-COL150 cells; details: pig, llc-ga5-col150, 20 µM; method in brief: as §2
[4] = target: T1, ATP-dependent translocase ABCB1; test: TP_TRANSPORTER: increase in Vinblastine intracellular accumulation in the presence of MK-571 at 50uM in LLC-GA5-COL150 cells; details: pig, llc-ga5-col150, 50 µM; method in brief: as §2
[5] = target: T1, ATP-dependent translocase ABCB1; test: TP_TRANSPORTER: increase in saquinavir intracellular accumulation in the presence of Nobiletin at 20uM in LLC-GA5-COL150 cells; details: pig, llc-ga5-col150, 20 µM; method in brief: as §1
[6] = target: T1, ATP-dependent translocase ABCB1; test: TP_TRANSPORTER: increase in Vinblastine intracellular accumulation of Nobiletin at a concentration of 20uM in LLC-GA5-COL150 cells; details: pig, llc-ga5-col150, 20 µM; method in brief: as §2
[7] = target: T1, ATP-dependent translocase ABCB1; test: TP_TRANSPORTER: increase in saquinavir intracellular accumulation of Tangeretin at a concentration of 20uM in LLC-GA5-COL150 cells; details: pig, llc-ga5-col150, 20 µM; method in brief: as §1
[8] = target: T1, ATP-dependent translocase ABCB1; test: TP_TRANSPORTER: increase in Vinblastine intracellular accumulation of Tangeretin at a concentration of 20uM in LLC-GA5-COL150 cells; details: pig, llc-ga5-col150, 20 µM; method in brief: as §2
[9] = target: T1, ATP-dependent translocase ABCB1; test: TP_TRANSPORTER: increase in saquinavir intracellular accumulation of 6',7'-Dihydroxybergamottin at a concentration of 20uM in LLC-GA5-COL150 cells; details: pig, llc-ga5-col150, 20 µM; method in brief: as §1
[10] = target: T1, ATP-dependent translocase ABCB1; test: TP_TRANSPORTER: increase in Vinblastine intracellular accumulation of 6',7'-Dihydroxybergamottin at a concentration of 20uM in LLC-GA5-COL150 cells; details: pig, llc-ga5-col150, 20 µM; method in brief: as §2
[11] = target: T1, ATP-dependent translocase ABCB1; test: TP_TRANSPORTER: increase in saquinavir intracellular accumulation in the presence of Probenecid at 5mM in LLC-GA5-COL150 cells; details: pig, llc-ga5-col150, 5000 µM; method in brief: as §1
[12] = target: T1, ATP-dependent translocase ABCB1; test: TP_TRANSPORTER: increase in Vinblastine intracellular accumulation in the presence of Probenecid at 5mM in LLC-GA5-COL150 cells; details: pig, llc-ga5-col150, 5000 µM; method in brief: as §2

T1 sequence (P08183 whole entry): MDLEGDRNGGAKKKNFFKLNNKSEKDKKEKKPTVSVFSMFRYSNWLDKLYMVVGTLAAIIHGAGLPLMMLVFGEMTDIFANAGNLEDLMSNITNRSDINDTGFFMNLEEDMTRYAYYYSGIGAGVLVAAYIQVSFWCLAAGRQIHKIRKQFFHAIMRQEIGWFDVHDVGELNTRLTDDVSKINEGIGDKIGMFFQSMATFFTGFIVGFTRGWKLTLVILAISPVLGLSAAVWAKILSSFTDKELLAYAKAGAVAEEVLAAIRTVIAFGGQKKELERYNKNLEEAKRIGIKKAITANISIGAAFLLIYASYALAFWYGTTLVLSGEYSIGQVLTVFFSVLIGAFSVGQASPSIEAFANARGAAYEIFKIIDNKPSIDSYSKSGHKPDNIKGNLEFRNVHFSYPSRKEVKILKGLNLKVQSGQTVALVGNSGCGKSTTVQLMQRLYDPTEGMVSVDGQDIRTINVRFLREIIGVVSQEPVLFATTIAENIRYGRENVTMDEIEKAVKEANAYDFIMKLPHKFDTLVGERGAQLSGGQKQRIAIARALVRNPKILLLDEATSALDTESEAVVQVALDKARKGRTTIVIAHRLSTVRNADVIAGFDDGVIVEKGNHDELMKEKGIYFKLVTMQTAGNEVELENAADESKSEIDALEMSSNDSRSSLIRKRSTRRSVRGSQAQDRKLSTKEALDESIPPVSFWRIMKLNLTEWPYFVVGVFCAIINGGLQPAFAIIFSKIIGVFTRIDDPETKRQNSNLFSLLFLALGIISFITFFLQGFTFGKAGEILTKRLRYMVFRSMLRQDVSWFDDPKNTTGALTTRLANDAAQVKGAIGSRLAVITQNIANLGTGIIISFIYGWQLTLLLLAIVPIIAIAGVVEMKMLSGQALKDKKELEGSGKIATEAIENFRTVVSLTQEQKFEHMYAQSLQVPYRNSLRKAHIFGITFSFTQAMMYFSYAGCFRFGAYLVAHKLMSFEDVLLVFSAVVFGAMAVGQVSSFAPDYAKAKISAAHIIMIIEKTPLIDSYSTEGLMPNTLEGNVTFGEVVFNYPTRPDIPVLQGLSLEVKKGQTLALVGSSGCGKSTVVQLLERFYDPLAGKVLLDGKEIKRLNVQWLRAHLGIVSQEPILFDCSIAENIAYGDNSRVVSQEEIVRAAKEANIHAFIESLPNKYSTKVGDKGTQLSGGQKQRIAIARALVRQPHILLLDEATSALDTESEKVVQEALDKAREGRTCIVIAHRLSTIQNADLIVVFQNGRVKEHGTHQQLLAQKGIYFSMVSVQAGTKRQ

O=C1C(CC[S+]([O-])c2ccccc2)C(=O)N(c2ccccc2)N1c1ccccc1 (configuration not stated) [SULFINPYRAZONE]
Activity [1]: is not an inhibitor [-] | Activity [2]: is not an inhibitor [-]

CC(C)=CCC/C(C)=C/COc1c2ccoc2cc2oc(=O)ccc12 [BERGAMOTTIN]
Activity [3]: is not an inhibitor [-]

CN(C)C(=O)CCSC(SCCC(=O)O)c1cccc(/C=C/c2ccc3ccc(Cl)cc3n2)c1 (configuration not stated) [MK-571]
Activity [4]: is not an inhibitor [-]

COc1ccc(-c2cc(=O)c3c(OC)c(OC)c(OC)c(OC)c3o2)cc1OC [NOBILETIN]
Activity [5]: is not an inhibitor [-] | Activity [6]: inhibitor [+]

COc1ccc(-c2cc(=O)c3c(OC)c(OC)c(OC)c(OC)c3o2)cc1 [TANGERETIN]
Activity [7]: inhibitor [+] | Activity [8]: inhibitor [+]

C/C(=C\COc1c2ccoc2cc2oc(=O)ccc12)CC[C@@H](O)C(C)(C)O
Activity [9]: inhibitor [+] | Activity [10]: inhibitor [+]

CCCN(CCC)S(=O)(=O)c1ccc(C(=O)O)cc1 [PROBENECID]
Activity [11]: is not an inhibitor [-] | Activity [12]: is not an inhibitor [-]
